# Bioassay records: PubChem BioAssay, several laboratories
# Rpn11 inh = inhibitors of human proteasome Rpn11; O00487; human 26S proteasome, Ub4-pepOG fluorescence polarization; 20S core pre-blocked with epoxomicin; inhibition, % at 20 µM; hit rate 0.59% among 360,000;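 active means inhibition at 20 µM, scaled to each plate's controls, above about 33%, limit read from the data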
# TbMetRS inhib = blocks T. brucei methionyl-tRNA synthetase activity. hit rate 0.4% among 360,000. purified T. brucei MetRS, ATP depletion, Kinase-Glo luminescence. AID 624268. inhibition, % at 11.9 µM;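 active means inhibition above a per-plate cutoff of the control wells' mean inhibition plus 3 SD, cut at about 5.5% in these data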;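 further: 0% = DMSO wells median and 100% = median of wells with control inhibitor compound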
#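 Assay system: T. brucei methionyl-tRNA synthetase, purified | Medium: HEPES buffer with MgCl2, KCl, DTT, spermine, BSA, pyrophosphatase | Compound: 11.9 µM single point | Incubation: 15 min enzyme-compound preincubation, 2 h reaction, 10 min detection, 25 °C | Measured by: Kinase-Glo luciferase luminescence reporting remaining unconsumed ATP | Measure: % inhibition normalized to control-well medians | Replication: Singlicate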
# CSN inh = inhibitors of human CSN-mediated cullin deneddylation. hit rate 0.38% among 360,000. Q92905. AID 651999. Purified CSN, SCF-Nedd8-OG deneddylation, fluorescence polarization. inhibition, % at 12.5 µM;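 active means pattern-corrected inhibition above about 35%, with an unprinted fluorescence ratio check between 0.5 and 1.5, limit read from the data, passing the limit was not always enough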;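 further: 0% = enzyme with substrate and 100% = substrate without enzyme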
# Target sequence (Q92905 whole entry, looked up, one chain of several): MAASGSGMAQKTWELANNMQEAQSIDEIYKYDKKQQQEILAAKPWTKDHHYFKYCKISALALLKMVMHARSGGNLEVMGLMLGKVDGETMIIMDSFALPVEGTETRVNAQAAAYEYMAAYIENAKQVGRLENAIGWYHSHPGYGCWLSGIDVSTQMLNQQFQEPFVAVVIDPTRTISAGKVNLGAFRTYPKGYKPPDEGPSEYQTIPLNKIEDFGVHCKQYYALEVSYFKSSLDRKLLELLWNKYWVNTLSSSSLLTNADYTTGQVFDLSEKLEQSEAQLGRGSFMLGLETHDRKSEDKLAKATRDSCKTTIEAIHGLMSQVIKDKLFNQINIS
#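 Assay system: HEK293T-derived human Csn5 enzyme; quantity: 0.24 nM enzyme; medium: Tris/NaCl/DTT buffer, pH 7.5; also added: substrate SCFSkp2-Nedd8OG, 10 nM; doses: 12.5 µM compound; schedule: 90 min reaction at room temperature; signal: FP; read-out: % inhibition of substrate cleavage by Csn5; benchmarks: substrate-only high control, full reaction low control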
# Neddylation inh = cullin neddylation inhibition; hit rate 0.58% among 360,000; P61081+Q13564; TR-FRET cullin neddylation, biochemical; inhibition, % at 25 µM; AID 651699; in the data active means inhibition above about 36%
# HNF4A DNA FP = change in binding of human HNF4 alpha to DNA; HNF4a-FITC DNA binding, fluorescence polarization, 1 h; activity change, % at 10 µM; hit rate 0.3% among 360,000; in the data active means activity change above about 30%, passing the limit was not always enough
# PREPL inh = inhibitors of human prolyl oligopeptidase-like enzyme PREPL. hit rate 0.68% among 320,000. Q4J6C6. recombinant PREPL, fluorescence polarization activity-based probe. inhibition, % at 5.96 µM. AID 2751; in the data active means inhibition above about 43%;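 further: 0% = enzyme with DMSO and 100% = wells lacking enzyme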
# Neddyl conf = confirmation of human cullin neddylation inhibitors | shares compounds with Neddylation inh | TR-FRET cullin neddylation biochemical assay | calls only at 25 µM | hit rate 13% among 1,800 | AID 652217; in the data active means inhibition above about 40%;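 further: neddylation substrate is the cullin 1 ring ligase complex with SKP2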
# * = called active by the depositor; i = inactive; x = not tested or not shown; + = active, no number. In the library only some 2.4% were active in any assay of this set; here they are far more common.
SMILES,Rpn11 inh,TbMetRS inhib,CSN inh,Neddylation inh,HNF4A DNA FP,PREPL inh,Neddyl conf
CNc1ccc(-c2cc(OC)ccc2OC)cn1,0,0,-2,x,0,x,x
Cc1ccc(S(=O)(=O)N2C[C@H]3[C@H]4C(=O)N(c5ccccc5)C(=O)[C@H]4CC(=O)[C@H]3[C@@H]2c2cccc3ccccc23)cc1,17,0,-3,-25,-5,x,x
CCc1nc2ccc(C(=O)Nc3ccc(OC)c(OC)c3)cn2c1N(C)CCC(C)C,2,0,1,10,-1,x,x
S=C(Nc1ccc2nsnc2c1)N1CCCCCC1,-29,-1,16,40*,-10,8,i
COc1ccc(C[C@H]2c3cc(O)c(OC)cc3CC[N+]2(C)[O-])cc1O (stereo partly specified),-3,0,-3,46*,-2,2,+
COc1cccc(CNC(=O)CSc2nnc3c(n2)[nH]c2ccc(OC)cc23)c1,1,1,0,-27,2,-1,x
Cc1ccn2c(=O)c(C(=O)NC3CCCCC3C)c(O)nc2c1 (stereo unspecified),0,0,-1,44*,-3,8,i
COC(=O)CSc1nnc(CNC(=O)c2ccccc2OC)n1C,0,-1,-6,-5,0,16,x
NNc1nc2ccccc2c(=O)n1Cc1ccccc1,5,1,-3,41*,-3,6,i
NC(=O)CC(NC(=O)Cc1ccc(Br)cc1)c1ccc(NC2CCN(Cc3ccccc3)CC2)c([N+](=O)[O-])c1 (stereo unspecified),8,0,53*,-70,-4,2,x
CC1(c2ccccc2)NC(=O)N(CC(=O)N(c2ccccc2)C2CCS(=O)(=O)C2)C1=O (stereo unspecified),3,0,1,-8,8,36,x
Cc1cccc(NC(=O)CCC(=O)N2CCOCC2)n1,-1,0,-3,9,-2,-1,x
COc1ccc(CCNC(=O)CC2Nc3cc(C)c(C)cc3NC2=O)cc1OC (stereo unspecified),19,-1,4,40*,8,10,i
Cc1ccc(F)c(S(=O)(=O)NC(=O)C2(C)CCN2C(=O)CC(c2ccccc2)c2ccccc2)c1 (stereo unspecified),-1,0,-3,-1,-2,x,x
O=C1CNC(c2ccccc2)C(c2ccccc2)N1 (stereo unspecified),-6,0,-2,12,4,x,x
CC(=O)c1ccc2noc(-c3ccccc3)c2c1,-4,0,4,6,5,-3,x
O=C(Nc1ccccc1C(=O)NC1CC1)c1ccccc1F,2,0,-2,7,-1,25,x
COc1cc(/C=C/C(=O)NCc2cccnc2)cc(OC)c1OC,-4,0,1,47*,1,-1,i
C=CCn1c(=N)c(S(=O)(=O)c2ccc(C)c(C)c2)cc2c(=O)n3ccccc3nc21,-83,0,3,47*,2,-8,i
Cc1cnc(C(=O)N(CC(C)C)c2c(N)n(CC(C)C)c(=O)[nH]c2=O)cn1,3,-1,-2,9,2,x,x
COc1ccc(/C=C2\SC(N3CCCCC3)=NC2=O)cc1OC,-13,0,-5,-14,-5,14,x
COC(=O)c1ccccc1N/C=C1\CCc2c(c(C)nn2-c2ccccn2)C1=O,-5,0,2,38*,-3,26,i
CCC1CCCCN1CCCNC(=O)c1c(O)nc2cc(C)ccn2c1=O (stereo unspecified),-6,0,-3,30,4,18,x
Cc1nn(C(C)C)c(C)c1CN1CCC(C(=O)Nc2cccc(-c3cccc(F)c3)c2)CC1,-4,0,-3,5,6,-26,x
COc1ccc(C(=O)NC(=S)NNC(=O)[C@H]2C[C@@H]2c2ccccc2)cc1OC,3,2,-9,39*,-1,-4,i
SMILES,Rpn11 inh,TbMetRS inhib,CSN inh,Neddylation inh,HNF4A DNA FP,PREPL inh,Neddyl conf
COC1OC2COC(c3ccccc3)OC2C(O)C1NC(C)=O (stereo unspecified),2,-1,-2,-13,-1,x,x
C/C(=N\NC(=O)c1cccc(S(=O)(=O)Nc2cccc(Cl)c2)c1)c1cccs1,-5,1,-6,44*,-1,16,i
Cc1ccccc1-n1nnnc1SCC(C)C,2,-1,0,-3,1,6,x
COc1ccc(-c2nc3c4ccccc4ccn3c2CC2CCCCC2)cc1OC,16,-1,1,22,5,x,x
O=C(Cc1cccs1)NCc1cccc(Cl)c1,7,2,-4,-5,2,x,x
N=c1c(S(=O)(=O)c2ccccc2)cc2c(=O)n3ccccc3nc2n1CCCN1CCOCC1,-2,-1,1,63*,3,-3,i
COc1cc(C(=O)OCC(=O)c2ccccc2)cc2c1OCCO2,0,0,3,3,-4,5,x
CC(C)[C@H](NC(=O)c1cccc(S(=O)(=O)N2CCOCC2)c1)C(=O)OCC(=O)Nc1cccc(Br)c1,-12,0,0,-4,3,x,x
CN(C)CCN(Cc1cc2cc3c(cc2[nH]c1=O)OCO3)C(=S)NCC1CCCO1 (stereo unspecified),-3,2,1,41*,-2,13,i
Cc1cc(C(=O)COC(=O)c2cccnc2Cl)c(C)n1C,-7,0,-2,-8,-3,10,x
Cn1c(=O)c2nc(-c3ccccc3)c(-c3ccccc3)nc2n(C)c1=O,-1,-1,-4,52*,2,18,i
Nc1nc2ccccc2n1C(=O)c1ccccc1,-8,-1,4,41*,-2,1,x
COc1c2c(cc3oc(CO[C@@H]4O[C@H](CO)[C@@H](O)[C@H](O)[C@H]4O)cc(=O)c13)O[C@H](C(C)(C)O)C2,2,0,2,35*,1,15,i
O=C(Nc1ccccc1C(=O)O)c1cccc(N2C(=O)c3ccccc3C2=O)c1,2,0,8,-9,-1,-4,x
Cn1nc(C(F)(F)F)c(-c2cccc(C(F)(F)F)c2)c1NC(=O)c1ccco1,-2,-1,4,43*,0,-1,i
O=C(O)CCc1ccc(-c2cccs2)n1CC1CCCO1 (stereo unspecified),5,-1,1,49*,6,-5,i
Clc1ccc(-c2cn3ccccc3n2)cc1,-8,-3,-4,40*,6,-3,i
